From ChEMBL document CHEMBL2169798, “Discovery of a Plasmodium falciparum glucose-6-phosphate dehydrogenase 6-phosphogluconolactonase inhibitor (R,Z)-N-((1-ethylpyrrolidin-2-yl)methyl)-2-(2-fluorobenzylidene)-3-oxo-3,4-dihydro-2H-benzo[b][1,4]thiazine-6-carboxamide (ML276) that reduces parasite growth in vitro” (J Med Chem, 2012)
Values belong to the molecule of their own block, whether it stands above or below them.

Legend:
[1] = biological target: Glucose-6-phosphate 1-dehydrogenase (Homo sapiens, UniProt P11413); assay: Inhibition of human glucose-6-phosphate dehydrogenase after 90 mins by resazurin/diaphorasecoupled assay
Outline: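 Dose response with a top final concentration of […] and 0.8% final DMSO, in 50 mM Tris pH 7.5, 0.005% Tween 20 and 1 mg/mL BSA. The enzyme solution held 0.05 μg/mL hG6PD. The substrate solution held 0.64 mM G6P, 12 μM NADP+, 6.6 mM MgCl2, 2 U/mL diaphorase and 0.28 mM resazurin.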

[2] = biological target: T1, Glucose-6-phosphate 1-dehydrogenase (Plasmodium falciparum, UniProt Q25856); assay: Inhibition of Plasmodium falciparum glucose-6-phosphate dehydrogenase after 45 mins by orthogonal assay
T1 sequence (Q25856 whole entry): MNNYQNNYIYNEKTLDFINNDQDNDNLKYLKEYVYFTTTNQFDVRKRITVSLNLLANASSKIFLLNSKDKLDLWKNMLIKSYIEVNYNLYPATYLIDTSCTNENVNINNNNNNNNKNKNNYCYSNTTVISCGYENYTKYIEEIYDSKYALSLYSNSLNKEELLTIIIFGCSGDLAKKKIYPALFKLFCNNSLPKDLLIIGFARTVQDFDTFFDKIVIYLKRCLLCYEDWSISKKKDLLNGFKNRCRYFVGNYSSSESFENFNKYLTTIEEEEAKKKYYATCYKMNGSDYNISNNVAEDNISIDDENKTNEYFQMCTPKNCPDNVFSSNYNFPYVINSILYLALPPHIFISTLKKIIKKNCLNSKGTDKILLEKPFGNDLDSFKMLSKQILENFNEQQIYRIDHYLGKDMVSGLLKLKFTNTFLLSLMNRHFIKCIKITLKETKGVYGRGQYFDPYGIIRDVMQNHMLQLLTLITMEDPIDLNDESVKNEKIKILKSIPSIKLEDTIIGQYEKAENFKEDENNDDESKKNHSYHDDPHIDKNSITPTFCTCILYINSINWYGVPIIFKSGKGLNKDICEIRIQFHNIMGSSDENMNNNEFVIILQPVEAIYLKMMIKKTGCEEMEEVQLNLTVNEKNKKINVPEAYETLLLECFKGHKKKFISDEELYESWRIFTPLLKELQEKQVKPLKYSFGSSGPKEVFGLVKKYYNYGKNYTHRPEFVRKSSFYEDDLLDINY
Outline: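 Direct NADPH read without coupling: PfGluPho (0.4 μg/mL enzyme solution) in 50 mM Tris pH 7.5, 0.005% Tween 20, 1 mg/mL BSA; substrate 40 μM G6P, 6 μM NADP+, 6.6 mM MgCl2.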

[3] = biological target: T1, Glucose-6-phosphate 1-dehydrogenase; assay: Inhibition of Plasmodium falciparum glucose-6-phosphate dehydrogenase after 2 hrs by resazurin/diaphorasecoupled assay

Glucose-6-phosphate 1-dehydrogenase (Homo sapiens, UniProt P11413), sequence (P11413 whole entry): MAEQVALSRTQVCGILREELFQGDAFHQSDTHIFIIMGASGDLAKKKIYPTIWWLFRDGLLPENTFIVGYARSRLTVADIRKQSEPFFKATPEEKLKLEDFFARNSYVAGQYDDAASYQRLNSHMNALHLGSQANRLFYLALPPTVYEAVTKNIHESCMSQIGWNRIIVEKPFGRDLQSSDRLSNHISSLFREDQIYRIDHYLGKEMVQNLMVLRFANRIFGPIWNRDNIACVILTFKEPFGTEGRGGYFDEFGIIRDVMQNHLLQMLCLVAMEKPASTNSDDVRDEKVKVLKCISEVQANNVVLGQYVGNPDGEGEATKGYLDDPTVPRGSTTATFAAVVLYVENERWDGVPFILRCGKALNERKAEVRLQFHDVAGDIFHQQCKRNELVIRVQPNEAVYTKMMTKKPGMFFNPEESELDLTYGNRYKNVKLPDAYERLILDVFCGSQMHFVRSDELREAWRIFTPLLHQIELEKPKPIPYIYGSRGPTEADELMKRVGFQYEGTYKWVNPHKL

Compound: Cc1cccc(/C=C2\Sc3ccc(C(=O)NCCN4CCCC4)cc3NC2=O)c1
IC50 [1]: > 80 µM
IC50 [2]: 8.8 µM
IC50 [3]: 11.8 µM

Compound: CN(C)CCNC(=O)c1ccc2c(c1)NC(=O)/C(=C/c1cccc(Cl)c1)S2
IC50 [1]: > 80 µM
IC50 [2]: 43.6 µM
IC50 [3]: 60 µM

Compound: O=C1Nc2cc(C(=O)NCCN3CCCCCC3)ccc2S/C1=C\c1ccccc1Cl
IC50 [1]: > 80 µM
IC50 [2]: > 80 µM
IC50 [3]: 40.9 µM

Compound: CN(C)c1ccccc1CNC(=O)c1ccc2c(c1)NC(=O)/C(=C/c1ccccc1F)S2
IC50 [1]: > 80 µM
IC50 [2]: 67.8 µM
IC50 [3]: > 80 µM

IC50 [1]: > 80 µM
Compound: CCN(CC)CCNC(=O)c1ccc2c(c1)NC(=O)/C(=C/c1cccc(C)c1)S2

IC50 [1]: > 80 µM
Compound: CCN1CCCC1CNC(=O)c1ccc2c(c1)NC(=O)/C(=C/c1ccc(C)cc1)S2 (configuration not stated)

Compound: CCN1CCCC1CNC(=O)c1ccc2c(c1)NC(=O)/C(=C/c1cccc3ccccc13)S2 (configuration not stated)
IC50 [1]: > 80 µM
IC50 [2]: 4.2 µM
IC50 [3]: 4.28 µM

Compound: CCN1CCC[C@H]1CNC(=O)c1ccc2c(c1)NC(=O)/C(=C/c1ccccc1F)S2
IC50 [1]: > 80 µM
IC50 [2]: 4.7 µM
IC50 [3]: 6.6 µM

IC50 [1]: > 80 µM
Compound: O=C1Nc2cc(C(=O)NCC3CCCN3)ccc2S/C1=C\c1ccccc1F (configuration not stated)

Compound: NC1CCN(C(=O)c2ccc3c(c2)NC(=O)/C(=C/c2ccccc2F)S3)C1 (configuration not stated)
IC50 [1]: > 80 µM
IC50 [2]: 35 µM
IC50 [3]: 45 µM

IC50 [1]: > 80 µM
Compound: CCN1CCCC1CNC(=O)c1ccc2c(c1)NC(=O)/C(=C/c1c(F)cccc1F)S2 (configuration not stated)

Compound: COc1ccc(/C=C2\Sc3ccc(C(=O)NCCN4CCCC4)cc3NC2=O)cc1
IC50 [1]: > 80 µM
IC50 [2]: > 80 µM
IC50 [3]: 49.7 µM

Compound: O=C1Nc2cc(C(=O)NCc3ccccc3)ccc2S/C1=C\c1ccccc1F
IC50 [1]: > 80 µM
IC50 [2]: > 80 µM
IC50 [3]: > 80 µM

Compound: CCN(CC)CCNC(=O)c1ccc2c(c1)NC(=O)/C(=C/c1ccccc1F)S2 (stereo in doubt; 22)
IC50 [1]: > 80 µM
IC50 [2]: 4.8 µM
IC50 [3]: 6.9 µM

Compound: CCN(CC)CCNC(=O)c1ccc2c(c1)NC(=O)/C(=C/c1ccccc1F)S2 (stereo in doubt; 21)
IC50 [1]: > 80 µM
IC50 [2]: 9.4 µM
IC50 [3]: 7.4 µM

Compound: O=C1Nc2cc(C(=O)NCCN3CCCCC3)ccc2S/C1=C\c1ccccc1F
IC50 [1]: > 80 µM
IC50 [2]: 24 µM
IC50 [3]: 21.6 µM

IC50 [1]: > 80 µM
Compound: CCN1CCCC1CNC(=O)c1ccc2c(c1)NC(=O)/C(=C/c1cccc(F)c1)S2 (configuration not stated)

Compound: CCN1CCCC1CNC(=O)c1ccc2c(c1)NC(=O)/C(=C/c1ccc3ccccc3c1)S2 (configuration not stated)
IC50 [1]: > 80 µM
IC50 [2]: 2.88 µM
IC50 [3]: 2.39 µM

IC50 [1]: > 80 µM
Compound: O=C1Nc2cc(C(=O)NCCN3CCCC3)ccc2S/C1=C\c1ccccc1F (stereo in doubt; 28)

Compound: COc1ccc(/C=C2\Sc3ccc(C(=O)NCCN(C)C)cc3NC2=O)cc1
IC50 [1]: > 80 µM
IC50 [2]: > 80 µM
IC50 [3]: > 80 µM

Compound: CCN1CCCC1CNC(=O)c1ccc2c(c1)NC(=O)/C(=C/c1ccccc1OC)S2 (configuration not stated)
IC50 [1]: > 80 µM
IC50 [2]: 11.3 µM
IC50 [3]: 9.79 µM

Compound: COc1ccc(/C=C2\Sc3ccc(C(=O)NCCN4CCCCCC4)cc3NC2=O)cc1
IC50 [1]: > 80 µM
IC50 [2]: > 80 µM
IC50 [3]: > 80 µM

Compound: CCN1CCCC1CNC(=O)c1ccc2c(c1)NC(=O)CS2 (configuration not stated)
IC50 [3]: > 80 µM

Compound: O=C1Nc2cc(C(=O)NCCCN3CCCC3)ccc2S/C1=C\c1ccccc1
IC50 [1]: > 80 µM
IC50 [2]: 22.3 µM
IC50 [3]: 9.3 µM

Compound: CCN1CCCC1CNC(=O)c1ccc2c(c1)NC(=O)/C(=C/c1ccccc1C)S2 (configuration not stated)
IC50 [1]: > 80 µM
IC50 [2]: 5.01 µM
IC50 [3]: 5.93 µM

Compound: O=C1Nc2cc(C(=O)NCCN3CCOCC3)ccc2S/C1=C\c1ccccc1F
IC50 [1]: > 80 µM
IC50 [2]: > 80 µM
IC50 [3]: > 80 µM

Compound: CCN1CCCC1CNC(=O)c1ccc2c(c1)NC(=O)/C(=C/c1ccccc1Cl)S2 (configuration not stated)
IC50 [1]: > 80 µM
IC50 [2]: 3.3 µM
IC50 [3]: 2.56 µM

IC50 [1]: > 80 µM
Compound: CCN1CCCC1CNC(=O)c1ccc2c(c1)NC(=O)/C(=C/c1cccc(F)c1F)S2 (configuration not stated)

IC50 [1]: > 80 µM
Compound: CN(C)CCNC(=O)c1ccc2c(c1)NC(=O)/C(=C/c1ccccc1F)S2 (stereo in doubt; 17)

Compound: CCN1CCCC1CNC(=O)c1ccc2c(c1)NC(=O)/C(=C/c1ccc(F)cc1)S2 (configuration not stated)
IC50 [1]: > 80 µM
IC50 [2]: 2.06 µM
IC50 [3]: 1.41 µM

Compound: CCCN(CCC)CCNC(=O)c1ccc2c(c1)NC(=O)/C(=C/c1ccc(C)cc1)S2
IC50 [1]: > 80 µM
IC50 [2]: 45.9 µM
IC50 [3]: > 80 µM

Compound: CCN(CC)CCNC(=O)c1ccc2c(c1)NC(=O)/C(=C/c1ccccc1)S2
IC50 [1]: > 80 µM
IC50 [2]: 18.4 µM
IC50 [3]: 8.8 µM

Compound: CCN(CC)CCNC(=O)c1ccc2c(c1)NC(=O)/C(=C/c1ccc(OC)c(OC)c1)S2
IC50 [1]: > 80 µM
IC50 [2]: 24.5 µM
IC50 [3]: 60 µM

Compound: COc1cccc(/C=C2\Sc3ccc(C(=O)NCCN4CCCCCC4)cc3NC2=O)c1
IC50 [1]: > 80 µM
IC50 [2]: 58.5 µM
IC50 [3]: > 80 µM

IC50 [1]: > 80 µM
Compound: CN(C)CCNC(=O)c1ccc2c(c1)NC(=O)/C(=C/c1ccccc1F)S2 (stereo in doubt; 16)

Compound: CCCN(CCC)CCNC(=O)c1ccc2c(c1)NC(=O)/C(=C/c1ccccc1)S2
IC50 [1]: > 80 µM
IC50 [2]: 27.2 µM
IC50 [3]: > 80 µM

Compound: CC(C)(C)OC(=O)N1CCCC1CNC(=O)c1ccc2c(c1)NC(=O)/C(=C/c1ccccc1F)S2 (configuration not stated)
IC50 [1]: > 80 µM
IC50 [2]: 24.4 µM
IC50 [3]: > 80 µM

IC50 [1]: > 80 µM
Compound: O=C1Nc2cc(C(=O)NCCCN3CCCC3)ccc2S/C1=C\c1cccc(Cl)c1

Compound: O=C1Nc2cc(C(=O)NCCN3CCCCCC3)ccc2S/C1=C\c1ccccc1F
IC50 [1]: > 80 µM
IC50 [2]: 11 µM
IC50 [3]: 46.6 µM

Compound: CCN(CC)CCNC(=O)c1ccc2c(c1)NC(=O)/C(=C/c1ccccc1Cl)S2
IC50 [1]: > 80 µM
IC50 [2]: 44.9 µM
IC50 [3]: 16.2 µM

Compound: CCN1CCCC1CNC(=O)c1ccc2c(c1)NC(=O)C(Cc1ccccc1F)S2 (configuration not stated)
IC50 [1]: > 80 µM
IC50 [3]: > 80 µM

IC50 [1]: > 80 µM
Compound: CCCN1CCCC1CNC(=O)c1ccc2c(c1)NC(=O)/C(=C/c1ccccc1F)S2 (configuration not stated)

Compound: CCN1CCCC1CNC(=O)c1ccc2c(c1)NC(=O)/C(=C/c1ccccc1F)S2 (racemic)
IC50 [1]: > 80 µM
IC50 [2]: 1.37 µM
IC50 [3]: 1.75 µM

Compound: O=C1Nc2cc(C(=O)NCCN3CCCC3)ccc2S/C1=C\c1ccccc1Cl
IC50 [1]: > 80 µM
IC50 [2]: > 80 µM
IC50 [3]: 11.1 µM

IC50 [1]: > 80 µM
Compound: O=C1Nc2cc(C(=O)NCCN3CCCC3)ccc2S/C1=C\c1ccccc1F (stereo in doubt; 29)

Compound: CN1CCCC1CCNC(=O)c1ccc2c(c1)NC(=O)/C(=C/c1ccccc1F)S2 (configuration not stated)
IC50 [1]: > 80 µM
IC50 [2]: 45.2 µM
IC50 [3]: 22.7 µM

IC50 [1]: > 80 µM
Compound: CCN1CCCC1CNC(=O)c1ccc2c(c1)NC(=O)/C(=C/c1ccccc1)S2 (configuration not stated)
